Results from ChEMBL document CHEMBL1127800, “Asimin, asiminacin, and asiminecin: novel highly cytotoxic asimicin isomers from Asimina triloba” (J Med Chem, 1994).
Values after ≈ are worked out from the molar mass of the structure shown.

Tests used:
[1] = Tested for cytotoxicity by using brine shrimp lethality test; format: organism-based; conditions: artemia, in vivo
MCF7 = assay: Tested in vitro for cytotoxicity against MCF-7 breast cancer cells; format: functional; conditions: Homo sapiens, read-out: ED50 (the source's name)
Summary of the method: (§1)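 Seven-day in vitro cytotoxicity assay in human tumour cell lines (A-549 lung carcinoma, MCF-7 breast carcinoma, HT-29 colon carcinoma), run by standard protocols; adriamycin tested alongside.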

A549 = assay: Tested in vitro for cytotoxicity against A-549 lung cancer cells; format: functional; conditions: Homo sapiens, read-out: ED50 (the source's name); summary of the method: as §1
HT-29 = assay: Tested in vitro for cytotoxicity against H-29 colon cancer cells; format: functional; conditions: Homo sapiens, read-out: ED50 (the source's name); summary of the method: as §1

## CCCCCC[C@H](O)CCC[C@@H](O)[C@H]1CC[C@H]([C@H]2CC[C@H]([C@H](O)CCCCCCCCC[C@@H](C)CCC3=C[C@H](C)OC3=O)O2)O1
[1]
  LC50: 0.0049 µg/mL (≈ 0.00769 µM)

## CCCCCCCCCC[C@@H](O)[C@H]1CC[C@H]([C@H]2CC[C@H]([C@H](O)CCCCCCCCCC[C@H](O)CC3=C[C@H](C)OC3=O)O2)O1
MCF7
  EC50: 0.852 µg/mL (≈ 1.37 µM)
[1]
  LC50: 0.0256 µg/mL (≈ 0.0411 µM)
A549
  EC50: 0.00843 µg/mL (≈ 0.0135 µM)

## CCCCCCCCCC[C@@H](C(C)=O)[C@H]1CC[C@H]([C@H]2CC[C@H]([C@@H](CCCC[C@H](CCCC[C@@H](C)CCC3=C[C@H](C)OC3=O)C(C)=O)C(C)=O)O2)O1
[1]
  LC50: 0.0057 µg/mL (≈ 0.00797 µM)

## COc1cccc2c1C(=O)c1c(O)c3c(c(O)c1C2=O)C[C@@](O)(C(=O)CO)C[C@@H]3O[C@H]1C[C@H](N)[C@H](O)[C@H](C)O1 [DOXORUBICIN]
MCF7
  EC50: 0.0176 µg/mL (≈ 0.0324 µM)
[1]
  LC50: 0.257 µg/mL (≈ 0.473 µM)
A549
  EC50: 0.000104 µg/mL (≈ 0.000191 µM)
HT-29
  EC50: 0.000153 µg/mL (≈ 0.000281 µM)

## CCCCCCCCCC[C@@H](O)[C@H]1CC[C@H]([C@H]2CC[C@H]([C@H](O)CCCCCCCCC[C@@H](C)CCC3=C[C@H](C)OC3=O)O2)O1
[1]
  LC50: 4600 µg/mL (≈ 7410 µM)
